Laboratory results reported in ChEMBL document CHEMBL1148355, “Inhibition of group IVA cytosolic phospholipase A2 by novel 2-oxoamides in vitro, in cells, and in vivo” (J Med Chem, 2004).
pIC50: −log10 of the molar value.

Columns and labels:
[1] = target: T1, Cytosolic phospholipase A2 (Homo sapiens) (UniProt P47712); experiment: Mole fraction of compound in the total substrate interface required to inhibit human GIVA PLA2 by 50%
T1 sequence (whole entry): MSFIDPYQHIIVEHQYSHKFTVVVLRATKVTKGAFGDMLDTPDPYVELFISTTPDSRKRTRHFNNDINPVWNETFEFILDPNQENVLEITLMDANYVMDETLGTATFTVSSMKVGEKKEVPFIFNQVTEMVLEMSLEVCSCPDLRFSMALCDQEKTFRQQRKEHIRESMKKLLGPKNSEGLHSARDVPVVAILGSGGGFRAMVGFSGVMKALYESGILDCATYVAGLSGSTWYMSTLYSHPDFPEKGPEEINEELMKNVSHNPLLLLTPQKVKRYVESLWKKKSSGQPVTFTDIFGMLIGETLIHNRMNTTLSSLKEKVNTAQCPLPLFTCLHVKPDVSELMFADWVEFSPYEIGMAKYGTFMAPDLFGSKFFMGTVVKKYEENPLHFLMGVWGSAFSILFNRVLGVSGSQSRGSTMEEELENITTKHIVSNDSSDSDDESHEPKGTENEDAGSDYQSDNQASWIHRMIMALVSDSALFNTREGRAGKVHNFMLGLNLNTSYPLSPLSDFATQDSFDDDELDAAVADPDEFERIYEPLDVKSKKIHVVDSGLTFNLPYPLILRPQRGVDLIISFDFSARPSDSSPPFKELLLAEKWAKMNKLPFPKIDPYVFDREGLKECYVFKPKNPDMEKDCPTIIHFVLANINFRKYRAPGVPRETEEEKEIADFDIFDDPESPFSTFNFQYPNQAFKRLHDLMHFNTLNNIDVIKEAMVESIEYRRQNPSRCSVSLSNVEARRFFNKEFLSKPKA
Procedure, shortened: (§1)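 GIVA PLA2 activity measured on mixed micelles of TX-100 (400 μM), 1-palmitoyl-2-[14C]arachidonoyl PC (97 μM) and PIP2 (3 μM, 0.6 mol %). Inhibitor surface mole fraction varied within the micelles; percent inhibition calculated relative to a DMSO control. Xi(50) is the mole fraction giving 50% inhibition, obtained by a logarithmic or linear fit.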

[2] = target: T1, Cytosolic phospholipase A2 (Homo sapiens); experiment: Percent inhibition of human GIVA PLA2 by the compound at a concentration (mole fraction) of 0.01; procedure, shortened: as §1
[3] = target: T1, Cytosolic phospholipase A2 (Homo sapiens); experiment: Percent inhibition of human GIVA PLA2 by the compound at a concentration (mole fraction) of 0.08; procedure, shortened: as §1
[4] = target: T1, Cytosolic phospholipase A2 (Homo sapiens); experiment: Percent inhibition of human GIVA PLA2 by the compound at a concentration (mole fraction) of 0.05; procedure, shortened: as §1
Rattus norvegicus [5] = experiment: Compound was tested for in vivo analgesic activity in rat; format: functional
Mus musculus [6] = species on record: Mus musculus; experiment: Compound was tested on P388D1 macrophage-like cell line (PGE2 production) for inhibition of the GIVA PLA2 in the long-term lipopolysaccharide; format: functional, organism-based
Procedure, shortened: (§2)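 P388D1 murine macrophages plated at 10^6 cells/well and left to adhere overnight. Starved 1 h in 0.2% FCS medium. Compound added in DMSO (<0.5% v/v) 30 min before 100 ng/mL LPS for 18 h. Medium PGE2 measured by enzyme immunoassay and normalized to DMSO/LPS controls. IC50 taken from a logarithmic fit.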

Rattus norvegicus [7] = experiment: Compound was tested for in vivo antiinflammatory activity in rat; format: functional, organism-based
Procedure, shortened: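 Carrageenan paw edema in Fisher 344 rats (150–200 g), both sexes. Edema induced by 0.1 mL 2% w/v carrageenan in saline, intradermal into the right footpad. Compound suspended in Tween 80/water and given ip at the same time. Rats killed at 3.5 h, injected minus uninjected paw weight taken, and % inhibition calculated vs water controls. Four concentrations tested, two groups of five; mean of two experiments.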

Mus musculus [8] = species on record: Mus musculus; experiment: Compound was tested on P388D1 macrophage-like cell line (AA-derived products) for inhibition of the GIVA PLA2 in the long-term lipopolysaccharide; format: functional, organism-based
[9] = target: T1, Cytosolic phospholipase A2 (Homo sapiens); experiment: Percent inhibition of human GIVA PLA2 by the compound at a concentration (mole fraction) of 0.02; procedure, shortened: as §1
Mus musculus [10] = species on record: Mus musculus; experiment: Tested on P388D1 macrophage-like cell line (AA-derived products) for inhibition of the GIVA PLA2 in the long-term lipopolysaccharide; format: functional, organism-based
Mus musculus [11] = species on record: Mus musculus; experiment: Tested on P388D1 macrophage-like cell line (PGE2 production) for inhibition of the GIVA PLA2 in the long-term lipopolysaccharide; format: functional, organism-based; procedure, shortened: as §2
[12] = in the assay text read “of 0.091” for “of 0.01”

Molecule `CCCCCCCCCCOC[C@@H](CCC(=O)O)NC(=O)C(=O)CCCCCCCCCC` has an X1(50) [1] of 0.047.
With `NC(=O)C(=O)CCCCc1ccccc1` the inhibition [2] was 0%.
For `CCCCCCCCCCC(=O)C(=O)N[C@H](CCC(=O)O)CC(C)C`, the X1(50) [1] was 0.021.
`CCCCCCCCCCCCCCCC(=O)NCCCC(=O)O` showed an inhibition [3] of 22%.
`CCCCCCCCCCCCCC(=O)C(N)=O` was tested, and the inhibition [2] was 0%.
For `CCCCCCC(=O)C(=O)NCCCC(=O)O`, the inhibition [4] was 0%.
In the case of `CCCCCCCCCCC(=O)C(=O)N[C@@H](CCCC)CCC(=O)O`, the Analgesic activity (Rattus norvegicus [5]) was 63%, the X1(50) [1] was 0.009 and the pIC50 (Mus musculus [6]) was 5.24. For the same molecule, the EC50 (Rattus norvegicus [7]) was 0.1 mmol/kg and the pIC50 (Mus musculus [8]) was 5.12.
For `CCCCCCCC/C=C\CCCCCCCCNC(=O)C(=O)CCCCCCCCCCCCCC`, the inhibition [4] was 0%.
For `CCCCCCCCCCOC[C@H](CCC(=O)O)NC(=O)C(=O)CCCCCCCCCC`, the X1(50) [1] was 0.045.
With `CCCCCCCCCCC(=O)C(=O)N[C@H](CCCC)CCC(=O)O` the X1(50) [1] was 0.068.
Work on `CCCCCCCCCCCCCC(=O)C(=O)N[C@@H](CCCC)CCC(=O)O` yielded an X1(50) [1] of 0.01.
For `CCCCCCCCCCCCCC(=O)C(=O)N[C@@H](C)CCC(=O)O`, the X1(50) [1] was 0.021.
`CCCCCCCCCCCCCCC(=O)C(=O)NCCCC(=O)OC` showed an inhibition [3] of 0%.
`CCCCCCC(=O)C(=O)N[C@H](CCC(=O)O)Cc1ccccc1` was tested, and the inhibition [2, 12] was 24%.
`CCCCCCCCCCCCCCC(=O)C(=O)NCCCCC` gave an inhibition [9] of 22%.
Work on `CCCCCCCCCCC(=O)C(=O)N1CCC[C@H]1CCC(=O)O` yielded an inhibition [2, 12] of 0%.
`CCCCCCCCCCCCCC(=O)C(=O)N1CCC[C@H]1CCC(=O)O` was tested, and the inhibition [2, 12] was 24%.
`CCCCCCCCCCCCCC(=O)C(=O)N[C@H](CCC(=O)O)Cc1ccccc1` showed an X1(50) [1] of 0.035.
`CCCCCCCCCCCCCCC(=O)C(=O)NCCCC(=O)O` showed an Analgesic activity (Rattus norvegicus [5]) of 93%, an X1(50) [1] of 0.017 and an EC50 (Rattus norvegicus [7]) of 0.01 mmol/kg. It also gave a pIC50 (Mus musculus [10]) of 5.07 and a pIC50 (Mus musculus [11]) of 5.11.
`CCCCCCCC/C=C\CCCCCCCCNC(=O)C(=O)CCCCC` showed an inhibition [2] of 0%.
With `CCCCCCCCCCCCCC(=O)C(=O)N[C@H](CCC(=O)O)CC(C)C` the Analgesic activity (Rattus norvegicus [5]) was 69%, the X1(50) [1] was 0.017 and the pIC50 (Mus musculus [6]) was 5.00. It also gave an EC50 (Rattus norvegicus [7]) of 0.008 mmol/kg and a pIC50 (Mus musculus [8]) of 5.34.
With `CCCCCCCCCCCCCCCCNC(=O)C(=O)CC` the inhibition [2] was 0%.
